Measurements from different studies.
Target: Serine/threonine-protein kinase 10 (STK10, Homo sapiens, UniProt O94804)

COc1ccc2oc(-c3ccc4nc(N)oc4c3)c/c(=N\c3ccccc3NC(=O)CCN)c2c1
remaining binding (binding; 1 µM): 100%

C1=C/COCc2cc(ccc2OCCN2CCCC2)Nc2nccc(n2)-c2cccc(c2)COC/1
remaining signal (cell-free assay; 0.1 µM): 89%

Cc1ccc(NC(=O)c2ccnc(C(F)(F)F)c2)cc1-c1cc(OCCO)nc(N2CCOCC2)c1
remaining binding (binding; competition with immobilised ligand; 1 µM): 21%

CCCCC(=O)Nc1ccc(-c2ccc3ncn(CCC)c(=O)c3c2)cn1
remaining binding (binding; competition with immobilised ligand; 0.5 µM): 99%

C=CC(=O)N1CCC[C@@H](n2nc(-c3ccc(Oc4ccccc4)cc3)c3c(N)ncnc32)C1
inhibition (enzyme activity; inhibitor; 1 µM): 46%

CN1CCN(C(=O)c2ccc(NC(=O)Nc3ccc(N(C)c4ccnc(Nc5ccc(CS(C)(=O)=O)cc5)n4)cc3)cc2)CC1
remaining binding (binding; competition with immobilised ligand; 1 µM): 0.4%

C=CC(=O)N1CCC([C@@H]2CCNc3c(C(N)=O)c(-c4ccc(Oc5ccccc5)cc4)nn32)CC1
inhibition (enzyme activity; inhibitor; 1 µM): 0%

C#Cc1cc(-c2cc(Nc3nc(N[C@@H](C)c4ccc(F)cn4)ncc3Cl)n[nH]2)ccc1C=O
inhibition (enzyme activity; inhibitor; 0.2 µM): 36.5%
